The source made the active and inactive calls. No cut-off for these calls is given here.

Assay [1] is described as follows: Antioxidant activity assessed as DPPH free radical scavenging activity by measuring remaining DPPH at 5 uM after 15 to 60 mins relative to trolox. In kind it is functional. In a few lines: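 DPPH 74 μM final in H2O/MeOH (5/3), mixed vigorously with sample (0.1 mM stock in MeOH; 5 μM final) and left standing. Absorbance at 545 nm read at 15, 30 and 60 min. Wells without compound served as negative controls. At least three replicates per compound and control.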
For orientation: Loss of DPPH colour is used to gauge radical scavenging.

Assay [2] in a line: Antioxidant activity assessed as DPPH free radical scavenging activity at 5 uM after 15 to 60 mins in presence of CuSO4.5H2O. In kind it is functional. The gist of the method: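 Samples (0.2 mM in MeOH) mixed 1:1 by volume with CuSO4·5H2O (0.4 mM in MeOH), held 1.5 h at room temperature. DPPH step: 74 μM DPPH final in H2O/MeOH (5/3), sample 5 μM final. Mixture left standing, then absorbance read at 545 nm after 15, 30 and 60 min. Wells without compound were negative controls. At least triplicate.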

The nature of assay [3]: Antioxidant activity assessed as DPPH free radical scavenging activity by measuring decrease in signal intensity at 0.015 mmol measured after 30 mins in presence of 3-Omethylquercetin by 13C-NMR spectroscopy.

Take `O=c1c(O[C@@H]2O[C@H](CO)[C@H](O)[C@H](O)[C@H]2O)c(-c2ccc(O)c(O)c2)oc2cc(O)cc(O)c12`: the Activity in assay [1] is less than 70%. Besides, the outcome in assay [2] was Active.

On to `O=c1c(O[C@@H]2O[C@H](CO)[C@@H](O)[C@H](O)[C@H]2O)c(-c2ccc(O)c(O)c2)oc2cc(O)cc(O)c12`, for which, in assay [1], the Activity was less than 70%. In assay [2], the outcome was Active. As for `COc1c(-c2ccc(O)c(O)c2)oc2cc(O)cc(O)c2c1=O`, the Activity in assay [1] was less than 70%. The result in assay [2] was Active. Consider `COC(=O)c1cc(O)c(O)c(O)c1`, for which, in assay [3], the outcome was Active. For `COc1ccc(-c2oc3cc(O)cc(O)c3c(=O)c2O)cc1O`, the result in assay [2] was Active.

Consider `O=C(OC[C@H]1O[C@@H](Oc2c(-c3ccc(O)c(O)c3)oc3cc(O)cc(O)c3c2=O)[C@H](O)[C@@H](O)[C@@H]1O)c1cc(O)c(O)c(O)c1`, for which the Activity in assay [2] was less than 35%. Regarding `O=C(O[C@@H]1[C@@H](O)[C@H](Oc2c(-c3ccc(O)c(O)c3)oc3cc(O)cc(O)c3c2=O)O[C@H](CO)[C@H]1O)c1cc(O)c(O)c(O)c1`, in assay [2], the Activity is less than 35%.

`COc1cc(-c2oc3cc(O)cc(O)c3c(=O)c2O[C@@H]2O[C@H](CO)[C@@H](O)[C@H](O)[C@H]2O)ccc1O`: the result in assay [2] was Active. Turning to `COc1cc(O)cc2oc(-c3ccc(O)c(O)c3)c(O[C@@H]3O[C@H](CO)[C@@H](O)[C@H](O)[C@H]3O)c(=O)c12`, the Activity in assay [1] is less than 70%. Also, the result in assay [2] was Active. The corresponding values for `O=c1c(O)c(-c2ccc(O)c(O)c2)oc2cc(O)cc(O)c12` are less than 70% and “Active”. With `O=C(O[C@H]1[C@H](O)[C@@H](O)[C@H](Oc2c(-c3ccc(O)c(O)c3)oc3cc(O)cc(O)c3c2=O)O[C@@H]1CO)c1cc(O)c(O)c(O)c1`, the Activity in assay [2] is less than 35%.

`COc1cc(O)cc2oc(-c3ccc(O)c(O)c3)c(O)c(=O)c12`: in assay [1], the Activity was less than 70%. In addition, the outcome in assay [2] was Active. As to `O=C(O[C@H]1[C@H](Oc2c(-c3ccc(O)c(O)c3)oc3cc(O)cc(O)c3c2=O)O[C@H](CO)[C@@H](O)[C@@H]1OC(=O)c1cc(O)c(O)c(O)c1)c1cc(O)c(O)c(O)c1`, the Activity in assay [2] was less than 35%. Turning to `COc1cc(O)cc2oc(-c3ccc(O)c(O)c3)c(O[C@@H]3O[C@H](CO)[C@H](O)[C@H](O)[C@H]3O)c(=O)c12`, the Activity in assay [1] is less than 70%. The outcome in assay [2] was Active.

Turning to `COc1cc(-c2oc3cc(O)cc(O)c3c(=O)c2O[C@@H]2O[C@H](CO)[C@H](O)[C@H](O)[C@H]2O)ccc1O`, in assay [2], the result was Active. On the same count and under the same terms, as for `COc1cc(-c2oc3cc(O)cc(O)c3c(=O)c2O)ccc1O`, the entry is “Active”.

For the compound `O=C(O[C@H]1[C@H](Oc2c(-c3ccc(O)c(O)c3)oc3cc(O)cc(O)c3c2=O)O[C@H](CO)[C@@H](O)[C@@H]1O)c1cc(O)c(O)c(O)c1`, the Activity in assay [2] was less than 35%.

The values above are taken from ChEMBL document CHEMBL3861961, “Effects of Functional Groups and Sugar Composition of Quercetin Derivatives on Their Radical Scavenging Properties” (J Nat Prod, 2016).
